Our source for the cytotoxicity values is ChEMBL document CHEMBL4513216, “Probing the Open Global Health Chemical Diversity Library for Multistage-Active Starting Points for Next-Generation Antimalarials” (ACS Infect Dis, 2020).

The data set in a line: Toxicity liver stage against HepG2, at 10uM. Also on record: test concentration 10 uM, cell line HepG2-A16-CD81EGFP. The format is cell-based. The following applies: human, HepG2-A16-CD81EGFP cells; read-out: INHIBITION
The procedure, abridged: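 Uninfected HepG2-A16-CD81EGFP cells, 3 × 10^3 per well, 1536-well, plated on prespotted compound at 10 μM final, parasite-free screening media added to match infected plates; puromycin 10 μM positive, DMSO 0.5% negative; run in parallel with 48 h PbLuc assay at 37 °C, 5% CO2; viability by CellTiter-Glo luminescence, normalized to controls.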

Regarding `CS(=O)(=O)N1C[C@@H]2COC[C@]2(CN2CCOCC2)C1`, the cytotoxicity at 10 µM was found to be 0.472%.
Consider `Cc1cccc(CN2CCN3C[C@H](Oc4cccnc4)C[C@H]3C2)n1`, for which the cytotoxicity at 10 µM turned out to be 6.61%.
The result for `CCC(=O)N1CCC1c1cc(NC2CCCC2)nc(C)n1` (stereo unspecified) reads -7.61%; that for `CC(c1nc(C(C)(C)C)no1)S(=O)(=O)CC(=O)N(C)C` (stereo unspecified), -0.0515%; that for `Cc1ccc(C(=O)N2CCC3(CC2)CC(N2CCCC2)C3)cc1`, -0.77%.
In the case of `COCCN1CCCC1Cn1nc(C)cc1C` (stereo unspecified), the cytotoxicity at 10 µM stood at 1.31%.
With `CCC[C@@H]1CN(Cc2cnc3c(S(C)(=O)=O)cnn3c2)C[C@H]1N(C)C`, the cytotoxicity at 10 µM was -2.12%.
Turning to `CCc1cnc(CN2CCC(N(C)Cc3noc(C)n3)C2)o1` (stereo unspecified), the cytotoxicity at 10 µM was 4.92%.
`Cc1ccc(N2CCCC(NCc3ccccn3)C2)nn1` (stereo unspecified): the cytotoxicity at 10 µM was 0.301%.
Take `CC(=O)N1CCc2nc(C3CCN(C(=O)c4ccccc4)C3)ncc2C1` (stereo unspecified): the cytotoxicity at 10 µM was -4.76%.
The result for `COc1ccc(Cl)cc1CS(=O)(=O)Cc1nc(C)no1` reads -2.53%; that for `Cc1cc(C(=O)Nc2ccc(OC3CCOCC3)c(C)c2)[nH]n1`, -8.03%; that for `Cc1ccc(C(NC(=O)CC2CCN(C(C)C)CC2)C(=O)O)cc1` (stereo unspecified), -9.99%.
To `Cn1nc(C(=O)NC2(c3ccccc3)CCC2)ccc1=O` belongs 1.42%; to `Cc1nc(N2CC[C@@H](c3ccc4ccccc4c3)[C@H](O)C2)no1`, -3.65%; to `CC(NC(=O)N(C)Cc1ccc2c(c1)OCCO2)c1nncn1C` (stereo unspecified), -2.25%.
The result for `COc1ccc(C2CCCN2C(=O)c2cc(C(C)C)on2)cc1` (stereo unspecified) reads 0.462%.
With `Cc1cc(C)n(CC2CN(CC(=O)NC(C3CC3)C3CC3)CCO2)n1` (stereo unspecified), the cytotoxicity at 10 µM is -0.544%.
The result for `CCN1CCCC1CN(CCN(C)C)S(=O)(=O)c1cccc(C#N)c1` (stereo unspecified) reads -12.1%; that for `CCCN1CCN(C(=O)c2cnccc2C)[C@H]2CS(=O)(=O)C[C@H]21`, -1.7%; that for `Cc1cc(C)c2ncn(CC(C)(C)CO)c(=O)c2c1`, 15.4%.
Consider `CN(C)C(=O)c1cnc2n1CCN(Cc1ccc3c(c1)OCO3)C2`, for which the cytotoxicity at 10 µM is -69%.
As for `CN(Cc1ccncc1)Cc1cnn(-c2ccc(F)cc2)c1`, the cytotoxicity at 10 µM came to 10%.
To `Cc1cc(N2CCC(N(C)C(=O)Nc3ccccc3)CC2)nc(C)n1` belongs -19.4%; to `COCCN1CCC(CN(CC2CCCO2)C(=O)CCNC(C)=O)CC1` (stereo unspecified), -5.99%; to `COc1ccc(CN2CCCCC2CNC(=O)OC(C)(C)C)cc1F` (stereo unspecified), -2.26%.
As to `O=C(c1cnc[nH]1)N1CCC(Oc2cccnc2)CC1`, the cytotoxicity at 10 µM is 6.87%.
Take `Cc1ccc2nc(CN(Cc3ccc(C#N)cc3)C(C)C)cc(=O)n2c1`: the cytotoxicity at 10 µM was 21.1%.
For the compound `O=C(NCC1CCOC1)c1csc(-c2ccccc2)n1` (stereo unspecified), the cytotoxicity at 10 µM was -0.755%.
`Cc1ccc(NS(=O)(=O)c2cc3c(c(C(=O)O)c2)OCCO3)c(F)c1`: the cytotoxicity at 10 µM is -9.36%.
On to `CC(c1ccon1)N(C)S(=O)(=O)NCc1ccccc1` (stereo unspecified), for which the cytotoxicity at 10 µM was -0.174%.
In the case of `Cc1cc(C[S+]([O-])CC(=O)NCc2cccc(Cl)c2)no1` (stereo unspecified), the cytotoxicity at 10 µM was -1.56%.
Regarding `O=C(c1cccn1-c1ccc2c(c1)OCCO2)N1CCCC1`, the cytotoxicity at 10 µM is -9.42%.
Regarding `c1ccc(-c2cc(CN3CCC(c4ccn[nH]4)CC3)on2)cc1`, the cytotoxicity at 10 µM is 7.98%.
To `CCn1ccnc1C1CCN(C(=O)C(O)c2ccc(OC)cc2)CC1` (stereo unspecified) belongs 0.171%; to `CCc1nc(C2CCCN2CC(=O)Nc2nnc(C)s2)no1` (stereo unspecified), -1.73%.
For the compound `CC(C)Cc1noc(CN(C)c2cc(C(C)C)nc3ccnn23)n1`, the cytotoxicity at 10 µM was -7.55%.
As to `COc1cccc(-n2nnc(C(=O)N3CCCC3)c2C)c1`, the cytotoxicity at 10 µM is -5.41%.
Consider `c1coc(-c2nnc([C@H]3CCN(Cc4ccc5c(c4)OCO5)C3)o2)c1`, for which the cytotoxicity at 10 µM is -0.0837%.
For the compound `CC(CNC(=O)c1cc(C2CC2)on1)N1CCc2ccccc21` (stereo unspecified), the cytotoxicity at 10 µM is -11.8%.
To `Cc1cc(C)n(CCC2CC(=O)Nc3cc4[nH]ncc4cc32)n1` (stereo unspecified) belongs -6.17%; to `Cc1ccc(Oc2ncccc2C(=O)N(C)CCCN(C)C)cc1`, 1.73%; to `CC(C)c1nc2n(n1)CC(NCc1nnc(-c3ccco3)o1)CC2` (stereo unspecified), -9.78%.
The result for `CCCN1CCCC2(CCN(S(=O)(=O)c3cccnc3)C2)C1=O` (stereo unspecified) reads -2.3%; that for `COCC1CN(Cc2ccc(F)cc2)Cc2nnn(CC3CC3)c21` (stereo unspecified), 3.4%.
The result for `CC(C)c1cn(CC(=O)NC2CC(=O)N(CCc3ccccc3)C2)nn1` (stereo unspecified) reads -15.1%.
`CN1CC(=O)N(c2ccccc2)Cc2c(NC3CC3)ncnc21`: the cytotoxicity at 10 µM turned out to be 6.86%.
To `Cc1cccc(NC(=O)N2CCCn3cnc(CN(C)C(C)C)c3C2)c1` belongs 8.18%; to `Cc1cnn(C2CCCN(C(=O)c3ccn(C)c(=O)c3)C2)c1` (stereo unspecified), 4.55%; to `CN(Cc1nnc(C2CC2)n1C)S(=O)(=O)c1ccccc1C#N`, 14.9%.
For `COc1ccc(CN(C)CCS(=O)(=O)c2ccc(Cl)cc2)cc1OC`, the cytotoxicity at 10 µM amounted to 2.68%.
As to `CCOCc1cc(CNC2CCCc3c2cnn3CC)ccc1OC` (stereo unspecified), the cytotoxicity at 10 µM is -11.3%.
As for `O=C(Cn1nc2ccccc2n1)N1CCCn2cncc2C1`, the cytotoxicity at 10 µM was 1.87%.
As to `COc1c(C2CCCN2C(=O)c2cnc[nH]2)c(C)nn1C` (stereo unspecified), the cytotoxicity at 10 µM was -1.68%.
As to `O=C1CCC(C(=O)Nc2ccc(=O)n(Cc3ccccc3Cl)c2)N1` (stereo unspecified), the cytotoxicity at 10 µM is -1.36%.
With `CC(C)NC(=O)C1CCC2(CCNCC2)C1` (stereo unspecified), the cytotoxicity at 10 µM stood at 7.18%.
Consider `C[C@@H]1CN(S(=O)(=O)N2CCCCCC2)C[C@@]1(O)C1CCC1`, for which the cytotoxicity at 10 µM is 17.6%.
Turning to `Cc1ccc(C(=O)NS(C)(=O)=O)cc1-n1cccc1`, the cytotoxicity at 10 µM is -3.47%.
In the case of `CN(Cc1nccn1CC(F)(F)F)C(=O)c1ccc(F)cc1F`, the cytotoxicity at 10 µM is 3.3%.
To `CCN(CC)C(=O)c1nnsc1-c1ccc(C)cc1` belongs 3.14%; to `Cc1nnc(N2CCCC3(CN(Cc4nccn4C)CCO3)C2)o1` (stereo unspecified), -6.83%.
The result for `CN1CCC(N2CCN(C(C(=O)O)c3cccc4c3OCC4)CC2)CC1` (stereo unspecified) reads 11%; that for `Cc1ccc(S(=O)(=O)N2CCN(C)C3(CCC(=O)N(C)CC3)C2)s1` (stereo unspecified), 8.63%; that for `CCc1nc(C2CCCN2CC(=O)Nc2sc(C)c(C)c2C)no1` (stereo unspecified), -10.9%.
The result for `COCCO[C@H]1COCCN(C2CCN(C)CC2)C1` reads 3.08%; that for `CCN(CC)Cc1ccc(C(=O)N2CCCC2Cn2cc(C)cn2)o1` (stereo unspecified), -11.4%; that for `Cc1cc(CN(C)C(=O)NCc2ccccn2)no1`, 1.62%.
As to `O=C1O[C@@H]2CN(c3ncccn3)C[C@@H]2N1CCCc1ccc(F)cc1`, the cytotoxicity at 10 µM is -0.74%.
To `CN(C)CC(C)(O)CNC(=O)Nc1sc2ccccc2c1Cl` (stereo unspecified) belongs 11.5%.
The result for `O=C(NCCc1nccs1)C1CCCN(Cc2ccco2)C1` (stereo unspecified) reads 1.5%; that for `CO[C@H]1CCN(Cc2c(C)noc2C)[C@@H]2CN(Cc3cccnc3)C[C@H]12`, 5.55%.
For `CC(Cc1c(F)cccc1F)NC(=O)CSCC(N)=O` (stereo unspecified), the cytotoxicity at 10 µM is -6.37%.
Turning to `COc1ccc(CN2C[C@H]3CCC[C@@H](CN(C)C)[C@H]3C2)cn1`, the cytotoxicity at 10 µM was found to be 4.65%.
Take `CC(=O)N1CCC(c2n[nH]c3nccnc23)CC1`: the cytotoxicity at 10 µM is -8.69%.
Consider `CCOCc1ncn2c1CN(C(=O)Nc1ccc(CC)cc1)CC2`, for which the cytotoxicity at 10 µM came out at 5.96%.
To `CCN(CC)CCNc1ncc(-c2cc(C)no2)c(-c2ccoc2C)n1` belongs -4.94%.
As for `Cc1ocnc1C(=O)N(C)[C@@H]1CCC[C@@H](N2CCCC2)[C@@H]1O`, the cytotoxicity at 10 µM was -3.7%.
With `Cc1c(-c2ccncc2)n[nH]c1NC(=O)CCOC(C)C`, the cytotoxicity at 10 µM came to 6.58%.
In the case of `COc1ccc(CNC(=O)N(Cc2ccc(F)cc2F)C2CC2)cn1`, the cytotoxicity at 10 µM is -6.67%.
Consider `c1ccc(N2CCC(OCC3CCCCO3)CC2)nc1` (stereo unspecified), for which the cytotoxicity at 10 µM is -1.03%.
Consider `CSCCCN1CCC[C@]2(C(=O)O)CN(c3cnccn3)CC[C@@H]12`, for which the cytotoxicity at 10 µM is 8.26%.
Turning to `CN(Cc1cc(C(C)(C)C)n[nH]1)C(=O)CCC(=O)NC1CCCC1`, the cytotoxicity at 10 µM was -2.12%.
Turning to `Cn1nnc2c1CCN(C(=O)C1CC1)C2COCCN1CCCC1` (stereo unspecified), the cytotoxicity at 10 µM was 8.33%.
As to `CCC(=O)N1CCC2(CCC(N3CCCC3)c3ccccc32)CC1` (stereo unspecified), the cytotoxicity at 10 µM is -6.23%.
Take `N#Cc1cc(F)c(N2CCC(NS(=O)(=O)c3cccs3)CC2)c(F)c1`: the cytotoxicity at 10 µM is 8.76%.
The result for `O=C(NCc1ccncc1)N1CCSCC1c1ccc(Cl)cc1` (stereo unspecified) reads 1.6%; that for `Cc1ncc(CN2CCCC(c3cc(C(N)=O)[nH]n3)C2)s1` (stereo unspecified), -27.7%; that for `CCCN1CCCN(CCCOc2cccc(C#N)c2)CC1`, 18%.
As for `O=C(N[C@@H]1CCNC[C@H]1O)c1ccccc1OC(F)(F)C(F)F`, the cytotoxicity at 10 µM is -3.28%.
For `c1cc(-c2c[nH]c([C@@H]3COCCN3Cc3csnn3)n2)ccn1`, the cytotoxicity at 10 µM came to 3.07%.
In the case of `NCCC(=O)N1CCC2(CC1)CN(C(=O)Cc1cccc(Cl)c1)CCO2`, the cytotoxicity at 10 µM amounted to 5.56%.
For `CC(C)CC(CC(C)C)NC(=O)c1ccn(C)c(=O)c1`, the cytotoxicity at 10 µM was -0.717%.
To `O=C(Cc1ccc2c(c1)OCCCO2)Nc1nnn[nH]1` belongs -4.66%; to `N#Cc1ccc(C(=O)N2CCOC[C@H](Oc3cnccn3)C2)cc1`, 5.88%; to `Cc1cccc(N2CCN(C(=O)NC(C)c3nncn3C)CC2)c1C` (stereo unspecified), -4.41%.
The result for `Cn1ccnc1-c1cccc(NC(=O)NCCCO)c1` reads -6.77%.
